# Screening results deposited in PubChem by Broad Institute.
# CASP6 VEID inh: inhibitors of human caspase-6; P55212; purified caspase-6, Z-VEID-R110 cleavage fluorescence; inhibition, % at 12.5 µM; hit rate 0.53% among 350,000; AID 686996;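 active means mean inhibition across replicates at least about 35%, with every replicate also reaching that limit, limit read from the data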;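 further: 0% = median of neutral control wells and 100% = no fluorescence left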
# PGC1a acetyl inh: PGC1a acetylation modulation, inhibitor mode; inhibition, % at 15.6 µM; hit rate 0.17% among 350,000; U2OS PGC1a acetylation, AlphaScreen anti-acetyl-lysine; with virally co-expressed GCN5 acetyltransferase; AID 651687;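 active means every replicate shows inhibition of at least 40%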;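 further: 0% = neutral control wells and 100% = positive control wells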
# ARNT-TACC3 inh: disruptors of human ARNT/TACC3 interaction; AlphaScreen His-ARNT PAS-B/GST-TACC3 binding, luminescence; TACC3 fragment carries E629A point mutation; inhibition, % at 9.99 µM; hit rate 0.66% among 390,000; AID 623870;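 active means mean inhibition of replicates at least 50% and at least half of replicates each reaching 50%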;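 further: 0% = complete ARNT plus TACC3 wells and 100% = ARNT alone without TACC3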
# ERAP1 inh: blocks human ERAP1 aminopeptidase activity | recombinant ERAP1, Leu-AMC fluorescence, 60 min | inhibition, % at 10.7 µM | hit rate 0.15% among 340,000 | AID 652197;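 active means mean replicate inhibition of at least 30%, or all replicates individually reaching that 30% level; inactive means mean below 30% and not every replicate reaching it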;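 further: 0% = neutral control wells and 100% = L-leucinethiol positive control wells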
# Target sequence (Q9NZ08 whole entry, looked up): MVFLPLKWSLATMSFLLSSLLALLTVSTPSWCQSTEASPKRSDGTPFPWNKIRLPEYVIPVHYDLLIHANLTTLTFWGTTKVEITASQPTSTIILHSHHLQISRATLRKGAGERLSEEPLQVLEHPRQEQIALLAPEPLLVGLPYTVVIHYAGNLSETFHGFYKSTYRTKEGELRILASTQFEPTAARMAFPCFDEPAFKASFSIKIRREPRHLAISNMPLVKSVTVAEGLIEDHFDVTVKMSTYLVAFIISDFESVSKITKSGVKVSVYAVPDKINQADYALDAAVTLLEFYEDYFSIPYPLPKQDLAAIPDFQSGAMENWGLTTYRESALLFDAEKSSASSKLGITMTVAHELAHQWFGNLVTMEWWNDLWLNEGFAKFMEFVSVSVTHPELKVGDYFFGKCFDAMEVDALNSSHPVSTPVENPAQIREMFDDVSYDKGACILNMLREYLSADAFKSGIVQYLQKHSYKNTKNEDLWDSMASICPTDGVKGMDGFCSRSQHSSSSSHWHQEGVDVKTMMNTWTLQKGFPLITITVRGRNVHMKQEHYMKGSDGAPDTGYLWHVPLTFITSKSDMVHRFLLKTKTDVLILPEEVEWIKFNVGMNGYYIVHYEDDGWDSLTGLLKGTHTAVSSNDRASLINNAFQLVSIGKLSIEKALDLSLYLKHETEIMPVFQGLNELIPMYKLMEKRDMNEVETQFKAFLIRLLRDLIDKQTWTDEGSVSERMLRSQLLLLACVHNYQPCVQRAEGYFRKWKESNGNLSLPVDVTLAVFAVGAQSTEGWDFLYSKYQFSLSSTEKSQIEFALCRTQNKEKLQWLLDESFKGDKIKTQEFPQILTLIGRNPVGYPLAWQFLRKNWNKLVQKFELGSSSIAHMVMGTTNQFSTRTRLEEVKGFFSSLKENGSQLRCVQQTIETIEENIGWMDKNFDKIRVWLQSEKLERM
# S100A4 inh HTS: blocks human S100A4 binding to myosin IIA peptide | P26447 | S100A4/TAMRA-MyoIIA peptide fluorescence polarization | inhibition, % at 10.7 µM | hit rate 0.14% among 360,000 | AID 652163;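 active means mean inhibition of at least 70% across replicates, with every replicate also reaching that level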
#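 incubation = readout 5 min after mixing, signal stable up to 60 min | system = S100A4 monomer protein | buffer or medium = HEPES pH 7.2 with CaCl2, KCl, NaCl, DTT, Triton | benchmarks = neutral control DMSO, positive control TFP | also added = fluorescent myosin IIA peptide, 5 nM | compound dosing = one concentration per compound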
# Ecoli rRNA inh: inhibits bacterial ribosomal RNA function over humanized ribosomes; hit rate 1.6% among 350,000; GFP signal change (wild-type ribosome), % (concentration not given with the values); E. coli WT GFP vs humanized-ribosome RFP mutants, fluorescence, 24 h; stronger effect = lower value; DMSO median 0, no signal -100;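 active means significant combined selectivity score with lowered wild-type GFP, culture density cut under 30%, mutant RFP and density less affected; inactive means any of these conditions unmet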
# * marks the source's active call; other numbers are inactive results; / = no result given; ! = repeats disagree. The list is not random: actives were taken first. Their share in the collection is about 2.4%.
SMILES,CASP6 VEID inh,PGC1a acetyl inh,ARNT-TACC3 inh,ERAP1 inh,S100A4 inh HTS,Ecoli rRNA inh
O=C(NCCN1CCCCC1)Nc1ccc(Br)cc1,-1,-6,2,-3,-16,-32*
O=C(O)c1ccccc1C(=O)Nc1ccc(Oc2ccccc2)cc1,1,0,/,-1,-4,1
CC(=O)N1CC2(C1)[C@@H](c1ccccc1)[C@H](CO)N2C(=O)c1ccncc1,0,3,/,1,-5,1
O=C(CN1CCOCC1)N1CCCCN2[C@H](C1)[C@H](c1ccc(C#Cc3ccccc3F)cc1)[C@@H]2CO,0,3,-3,-3,-14,8
CC1(OC(=O)c2cccs2)C(=O)C=C2C=C3CCCN3C=C2C1=O (stereo not drawn),/,5,8.4*,/,/,/
COc1ccc(-c2cnc3c(c2)C(=O)N([C@H](C)CO)C[C@H](C)[C@H](CN(C)C(=O)NC(C)C)O3)cc1,-1,6,0,0,-14,1
Cc1cc(-c2c(C)[nH]n(-c3ccc(Cl)cc3)c2=O)n[nH]1,/,-5,57*,/,/,/
Cc1cccc(NC(=O)CNC(=O)c2sc3ccccc3c2Cl)n1,2,/,-4,-3,-3,-2
COc1ccc(C)cc1NC(=O)NNC(=O)C1CCC(C(C)(C)C)CC1 (stereo not drawn),-1,/,1,/,-8,-17*
CCN(CC)c1ccc(/C=C(\C#N)C(N)=S)cc1,9,3,22,/,-8,-23*
CSc1ccccc1NC(=O)Nc1ccccc1,44*,-30,-2,5,-4,-13
S=c1c2c(nc3nc[nH]n13)CCC2,3,/,35*,2,0,18
O=C(C[C@@H]1CC[C@H](NC(=O)c2ccncc2)[C@@H](CO)O1)NCCc1ccncc1,0,2,-8,2,-1,4
COC(=O)c1cccc(-c2ccc(C(c3c(C)[nH][nH]c3=O)c3c(C)[nH][nH]c3=O)o2)c1,16,5,64*,7,31,3
CCN(CC)C(=O)c1[nH]cnc1C(=O)Nc1cccc(C)c1,9,6,-1,2,13,-3
O=[N+]([O-])c1cc(-c2ccccc2)cc([N+](=O)[O-])c1O,6,-5,2,7,1,-70
CN1CCN(C(=O)/C=C/c2ccc([N+](=O)[O-])o2)CC1,1,/,-20,1,25,-9
Cc1nn(-c2ccccc2)cc1/C=N/O,/,-26,0,/,/,/
CC(C)c1ccc(OCC(=O)NCc2ccccc2)cc1,0,1,-4,/,-9,-22*
CC(C)C#Cc1ccc([C@H]2[C@@H](CO)N3C(=O)CN(C(=O)c4ccccn4)C[C@H]23)cc1,0,-6,/,1,-13,4
O=C(/C=C/Nc1ccc(Oc2ccccc2)cc1)c1ccco1,0,8,-9,6,3,-25*
Cc1ccc(C(=O)NCC(c2ccco2)N2CCc3ccccc3C2)cc1 (stereo not drawn),14,/,-2,-2,-17,-5
Cc1nn(Cc2ccccc2)c(C)c1NC(=O)CSc1nnc(-c2cc(Cl)ccc2O)n1C,4,4,18,-10,0,-20*
O=C(C[C@@H]1C=C[C@@H](NC(=O)Nc2ccccc2)[C@H](CO)O1)NCc1ccccn1,-3,4,2,0,7,-3
O=C1c2ccccc2-c2ccc(C(=O)N3CCCCC3)cc21,1,-13,18,9,8,-25*
SMILES,CASP6 VEID inh,PGC1a acetyl inh,ARNT-TACC3 inh,ERAP1 inh,S100A4 inh HTS,Ecoli rRNA inh
O=C(Nc1ccccn1)c1ccc(Cl)c(S(=O)(=O)N2CCc3ccccc32)c1,1,4,/,0,-14,-28*
CCN(CC)c1ccc(/C=N/NC(=O)c2c(Cl)cnn2C)c(O)c1,/,/,66*,/,/,/
C=CCC(NCc1ccccc1)c1ccc(Cl)cc1 (stereo not drawn),54*,-2,-11,8,0,/
CO[C@H]1CN(C)C(=O)c2ccc(NC(=O)Nc3ccc(Cl)cc3)cc2OC[C@@H](C)NC[C@H]1C,/,23,/,/,/,-2
CO[C@@H]1CN(C)C(=O)c2ccc(NC(=O)c3nc4ccccc4s3)cc2OC[C@H](C)NC[C@@H]1C,0,-11,3,2,-6,-3
O=C(C[C@@H]1CC[C@@H]2[C@H](COC[C@@H](O)CN2S(=O)(=O)c2ccc(Cl)cc2)O1)NCCN1CCCC1,0,1,-13,1,-2,4
COc1cccc(C(=O)Oc2c(Br)cc(Br)cc2/C=N/NC(=O)c2cc(C)[nH]n2)c1,-2,-7,4,1,2,-20*
Nc1nc(N)c(Br)c(Nc2ccc(Cl)c(Cl)c2)n1,1,-15,-7,2,-2,-17
O=C(/C=C/c1cccc(Br)c1)c1ccc2c(c1)OCO2,2,/,0,-5,-16,-41
COc1cc(/C=N/NC(=O)c2c(-c3ccccc3)noc2C)ccc1O,/,10,4,/,/,/
COc1ccc(C2=Nn3c(nnc3-c3ccccc3OC)SC2)cc1OCC1CC1,-1,-24,26,/,7,-27*
COc1ccc2c3c([nH]c2c1)[C@H](CO)N(C(=O)Nc1ccc(F)cc1)CC31CN(C(=O)Cc2ccccc2)C1,/,/,/,/,/,-10
CCOC(=O)C1CCCN(Cc2nc(N)nc(Nc3ccc(Cl)cc3)n2)C1 (stereo not drawn),/,1,35,/,/,/
Cc1ccc(-c2ccc([C@H]3[C@H](CO)N4CCCCN(C(=O)Nc5cccc(F)c5)C[C@@H]34)cc2)cc1,/,0,10,/,/,-54
Cc1cccc(NC(=O)CNC(=O)c2ccccc2Cl)n1,3,/,0,2,99*,1
CC(C)Cn1c(=O)c(C(=O)Nc2ccncc2)c(O)c2ccccc21,0,6,-1,3,-1,-26*
Cc1ccc(S(=O)(=O)Nc2ccc(Br)cc2C(NCC(=O)O)c2ccccc2)cc1 (stereo not drawn),/,-3,3,/,/,/
Cc1ccc(S(=O)(=O)N(C)C)cc1NC(=O)CSc1nnnn1-c1ccc(O)cc1,4,7,32,-4,5,-5
CC(C)n1cnc2c(NCc3ccccc3)cc(Cc3ccc(F)cc3)cc21,-6,-3,/,-2,-1,-21*
CC(C)CC#Cc1ccc2c(c1)O[C@@H](CN(C)S(=O)(=O)c1cccc(F)c1)[C@@H](C)CN([C@H](C)CO)S2(=O)=O,3,0,1,-1,33,-2
O=C(Oc1ccc(Cl)c2cccnc12)N1CCOCC1,/,/,4,/,/,/
